Laboratory results: article PMC4862586 (The New England journal of medicine, 2015)

Assays:
[1] = tested on: patients with relapsed CLL; assay: Phase 1–2 multicenter study: safety, adverse events; type: in vivo
relapsed CLL = assay: Phase 1–2 multicenter study: clinical response; type: in vivo, human; details: for Resolution of B symptoms: 16 patients with B symptoms at baseline
[2] = Pharmacokinetics in patients, cycle 1, non-compartmental analysis; type: in vivo; details: human, po
phosphorylated Btk = assay: Phosphorylation of Btk by intracellular flow cytometry; type: in vivo, human; details: respective time points across all cohorts
How it was run: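 Patients with relapsed CLL received oral drug continuously at 100, 175, 250 or 400 mg once daily (dose escalation) or 100 mg twice daily (phase 2 expansion). Phosphorylated Btk in blood samples was measured by intracellular flow cytometry.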

platelet aggregation = assay: Platelet aggregation derived from blood of patients; type: in vivo, human; details: blood of patients receiving the drug
[3] = tested on: pro-inflammatory cytokines; assay: Pro-inflammatory cytokine levels in patients; type: in vivo, human; details: from baseline to day 28 of treatment
How it was run: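 Patients with relapsed CLL were dosed orally and continuously at 100–400 mg once daily or 100 mg twice daily. Change in serum cytokines from baseline was tested by Wilcoxon signed-rank. Only patients with baseline and every follow-up value were included, and there was no multiplicity adjustment.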

[4] = Serum immunoglobulins and immune cell numbers over time in patients; type: in vivo
primary CLL cells = assay: B-cell receptor signaling in primary CLL cells; type: cell-based, human
EGFR = EGFR signaling; type: cell-based
Itk = target: T1, Itk (Homo sapiens, UniProt Q08881); assay: Itk inhibition; type: cell-based
T1 sequence (Q08881 1-620): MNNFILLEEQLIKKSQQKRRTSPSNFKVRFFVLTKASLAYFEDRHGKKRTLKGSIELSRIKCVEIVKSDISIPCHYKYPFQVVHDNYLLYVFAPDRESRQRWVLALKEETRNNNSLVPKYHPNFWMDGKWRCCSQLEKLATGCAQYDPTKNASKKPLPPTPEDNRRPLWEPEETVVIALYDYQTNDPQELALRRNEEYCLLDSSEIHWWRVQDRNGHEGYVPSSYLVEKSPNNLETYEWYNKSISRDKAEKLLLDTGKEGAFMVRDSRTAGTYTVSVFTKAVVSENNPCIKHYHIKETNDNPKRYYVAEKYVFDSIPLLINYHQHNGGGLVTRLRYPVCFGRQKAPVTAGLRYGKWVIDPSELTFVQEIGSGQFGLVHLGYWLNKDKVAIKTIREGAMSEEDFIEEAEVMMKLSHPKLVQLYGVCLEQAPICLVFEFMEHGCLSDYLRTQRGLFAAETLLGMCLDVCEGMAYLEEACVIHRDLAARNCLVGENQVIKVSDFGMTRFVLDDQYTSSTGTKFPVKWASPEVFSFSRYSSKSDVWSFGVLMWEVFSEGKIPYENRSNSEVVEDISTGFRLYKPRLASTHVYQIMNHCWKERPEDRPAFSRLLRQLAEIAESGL

natural killer cells = type: cell-based, human; details: obinutuzumab-coated CLL cells
[5] = tested on: naturally occurring canine B-cell lymphomas; details: cited from earlier work
CLL = details: cited from earlier work
[6] = all patients, median follow-up 14.3 months

For `CC#CC(=O)N1CCC[C@H]1c1nc(-c2ccc(C(=O)Nc3ccccn3)cc2)c2c(N)nccn12` [acalabrutinib, Acalabrutinib], the “Grade 5 event of pneumonia” value ([1]; N=61) was “† The all-grade column includes one patient with a Grade 5 event of pneumonia”, the “Adverse event Arthralgia, All Grades” value ([1]; human, in vivo) was 10 (16) number of patients (percent) and the “Adverse event Arthralgia, Grades 1–2” value ([1]; human, in vivo) was 9 (15) number of patients (percent). The “Adverse event Arthralgia, Grades 3–4” value ([1]; human, in vivo) was 1 (2) number of patients (percent), the “Adverse event Contusion, All Grades” value ([1]; human, in vivo) was 11 (18) number of patients (percent) and the “Adverse event Contusion, Grades 1–2” value ([1]; human, in vivo) was 11 (18) number of patients (percent). The “Adverse event Contusion, Grades 3–4” value ([1]; human, in vivo) was 0 (0) number of patients (percent), the “Adverse event Decreased weight, All Grades” value ([1]; human, in vivo) was 10 (16) number of patients (percent) and the “Adverse event Decreased weight, Grades 1–2” value ([1]; human, in vivo) was 10 (16) number of patients (percent). The “Adverse event Decreased weight, Grades 3–4” value ([1]; human, in vivo) was 0 (0) number of patients (percent), the “Adverse event Diarrhea, All Grades” value ([1]; human, in vivo) was 24 (39) number of patients (percent) and the “Adverse event Diarrhea, Grades 1–2” value ([1]; human, in vivo) was 23 (38) number of patients (percent). For the same compound, the “Adverse event Diarrhea, Grades 3–4” value ([1]; human, in vivo) was 1 (2) number of patients (percent), the “Adverse event Fatigue, All Grades” value ([1]; human, in vivo) was 13 (21) number of patients (percent) and the “Adverse event Fatigue, Grades 1–2” value ([1]; human, in vivo) was 11 (18) number of patients (percent). For the same compound, the “Adverse event Fatigue, Grades 3–4” value ([1]; human, in vivo) was 2 (3) number of patients (percent), the “Adverse event Headache, All Grades” value ([1]; human, in vivo) was 26 (43) number of patients (percent) and the “Adverse event Headache, Grades 1–2” value ([1]; human, in vivo) was 26 (43) number of patients (percent). For the same compound, the “Adverse event Headache, Grades 3–4” value ([1]; human, in vivo) was 0 (0) number of patients (percent), the “Adverse event Hypertension, All Grades” value ([1]; human, in vivo) was 12 (20) number of patients (percent) and the “Adverse event Hypertension, Grades 1–2” value ([1]; human, in vivo) was 8 (13) number of patients (percent). For the same compound, the “Adverse event Hypertension, Grades 3–4” value ([1]; human, in vivo) was 4 (7) number of patients (percent), the “Adverse event Increased weight, All Grades” value ([1]; human, in vivo) was 16 (26) number of patients (percent) and the “Adverse event Increased weight, Grades 1–2” value ([1]; human, in vivo) was 15 (25) number of patients (percent). The “Adverse event Increased weight, Grades 3–4” value ([1]; human, in vivo) was 1 (2) number of patients (percent), the “Adverse event Nausea, All Grades” value ([1]; human, in vivo) was 12 (20) number of patients (percent) and the “Adverse event Nausea, Grades 1–2” value ([1]; human, in vivo) was 12 (20) number of patients (percent). For the same compound, the “Adverse event Nausea, Grades 3–4” value ([1]; human, in vivo) was 0 (0) number of patients (percent), the “Adverse event Peripheral edema, All Grades” value ([1]; human, in vivo) was 13 (21) number of patients (percent) and the “Adverse event Peripheral edema, Grades 1–2” value ([1]; human, in vivo) was 13 (21) number of patients (percent). For the same compound, the “Adverse event Peripheral edema, Grades 3–4” value ([1]; human, in vivo) was 0 (0) number of patients (percent), the “Adverse event Petechiae, All Grades” value ([1]; human, in vivo) was 10 (16) number of patients (percent) and the “Adverse event Petechiae, Grades 1–2” value ([1]; human, in vivo) was 10 (16) number of patients (percent). For the same compound, the “Adverse event Petechiae, Grades 3–4” value ([1]; human, in vivo) was 0 (0) number of patients (percent), the “Adverse event Pyrexia, All Grades” value ([1]; human, in vivo) was 14 (23) number of patients (percent) and the “Adverse event Pyrexia, Grades 1–2” value ([1]; human, in vivo) was 12 (20) number of patients (percent). The “Adverse event Pyrexia, Grades 3–4” value ([1]; human, in vivo) was 2 (3) number of patients (percent), the “Adverse event Upper respiratory tract infection, All Grades” value ([1]; human, in vivo) was 14 (23) number of patients (percent) and the “Adverse event Upper respiratory tract infection, Grades 1–2” value ([1]; human, in vivo) was 14 (23) number of patients (percent). For the same compound, the “Adverse event Upper respiratory tract infection, Grades 3–4” value ([1]; human, in vivo) was 0 (0) number of patients (percent), the “Most common adverse events: diarrhea” value ([1]; human, in vivo) was 39% and the “Most common adverse events: headache” value ([1]; human, in vivo) was 43%. The “Most common adverse events: increased weight” value ([1]; human, in vivo) was 26%, the “Most common adverse events: pyrexia” value ([1]; human, in vivo) was 23% and the “Most common adverse events: upper respiratory tract infection” value ([1]; human, in vivo) was 23%. The Dose-limiting toxicities ([1]; in vivo) was “No dose-limiting toxicities”, the “Major hemorrhage or atrial fibrillation” value ([1]; in vivo) was “No major hemorrhage or atrial fibrillation” and the “Severe diarrhea, rash, arthralgia/myalgia, bruising and bleeding events” value ([1]; in vivo) was “rare”. For the same compound, the “Tolerability of long-term therapy” value ([1]; in vivo) was “well tolerated”, the Response rate (relapsed CLL; 4 patients with prior idelalisib therapy) was 100% and the “Resolution of B symptoms” value (relapsed CLL; by cycle 4) was 88 % of patients. For the same compound, the “Resolution of B symptoms” value (relapsed CLL; by cycle 9) was 100 % of patients, the Response rate (relapsed CLL; 18 patients with del(17)(p13.1)) was 100% and the “Patients experiencing reduction in lymphadenopathy” value (relapsed CLL; 59 of 60 patients) was 98%. For the same compound, the Progression-free survival events (relapsed CLL; a death from pneumonia (13 months) and a single progression (16 months)) was 2 events, the “Best overall response rate (partial response and partial response with lymphocytosis)” value (relapsed CLL; [6]) was 95% and the “Partial response with lymphocytosis” value (relapsed CLL; [6]) was 10%. For the same compound, the Stable disease (relapsed CLL; [6]) was 5%, the “Cases of Richter’s transformation” value (relapsed CLL; median follow-up 14.3 months) was “No cases” and the “Improvements in hemoglobin levels, platelet count and absolute neutrophil count” value (relapsed CLL; patients with baseline cytopenia) was “noted in the great majority of patients”. For the same compound, the Absorption and elimination ([2]; in vivo) was “rapidly absorbed and eliminated”, the half-life ([2]; plasma) was about 1 h and the “Phosphorylated Btk after treatment” value (phosphorylated Btk) was “complete loss of phosphorylated Btk”. For the same compound, the Platelet aggregation (platelet aggregation) was “not the former”, the Pro-inflammatory cytokines [3] was “decreased significantly” and the “Serum IgG, IgA and IgM over time” value ([4]; excluding patients receiving intravenous immunoglobulin) was “did not demonstrate significant change”. The “T cell (CD4+, CD8+), natural killer cell and monocyte numbers over time” value ([4]; human, in vivo) was “no clinically significant change”, the “Inhibition of B-cell receptor signaling” value (primary CLL cells) was “dose-dependent inhibition” and the “Inhibition of EGFR signaling” value (EGFR) was “does not inhibit”. For the same compound, the Itk inhibition (Itk) was “lack of Itk inhibition”, the “Inhibition of antibody-mediated killing by natural killer cells” value (natural killer cells) was “does not inhibit” and the Clinical responses [5] was “objective clinical responses”.
In the case of `C=CC(=O)Nc1cccc(Nc2nc(Nc3ccc(OCCOC)cc3)ncc2F)c1` [CC-292], the Clinical results (CLL; CLL) is given as “inferior clinical results compared with ibrutinib” and the Tolerability (CLL; human, in vivo) is given as “well tolerated”.
